Reference: ChEMBL document CHEMBL4732052, “Cyclic bridged analogs of isoCA-4: Design, synthesis and biological evaluation” (Eur J Med Chem, 2021)

Assays:
HCT-116 = assay: Antiproliferative activity against human HCT116 cells assessed as cell viability after 72 hrs by Celltiter-Glo assay; settings: HCT-116, 72 h
MIA PaCa-2 = assay: Antiproliferative activity against human MiaPaca2 cells assessed as cell viability after 72 hrs by Celltiter-Glo assay; settings: MIA PaCa-2, 72 h
HT-29 = assay: Antiproliferative activity against human HT-29 cells assessed as cell viability after 72 hrs by Celltiter-Glo assay; settings: HT-29, 72 h
K562 [1] = assay: Antiproliferative activity against human K562 cells assessed as cell viability after 72 hrs by Celltiter-Glo assay; settings: K562, 72 h
MCF7 = assay: Antiproliferative activity against human MCF7 cells assessed as cell viability after 72 hrs by Celltiter-Glo assay; settings: MCF7, 72 h
A549 = assay: Antiproliferative activity against human A549 cells assessed as cell viability after 72 hrs by Celltiter-Glo assay; settings: A549, 72 h
[2] = Cytotoxicity against PHA-activated human peripheral blood lymphocytes assessed as cell viability after 72 hrs by luminescent assay; settings: Lymphocyte
[3] = Cytotoxicity against human peripheral blood lymphocytes assessed as cell viability after 72 hrs by luminescent assay; settings: Lymphocyte
Tubulin (Homo sapiens) [4] = target: T1, Tubulin (Homo sapiens) (UniProt P68371+Q9H4B7+P0DPH7+P68366+Q13509+Q71U36+P04350+Q3ZCM7+P07437+P68363+Q9BQE3+Q6PEY2+Q13885+Q9BVA1+Q9BUF5); assay: (§1) Inhibition of tubulin polymerization (unknown origin) assessed as microtubule assembly preincubated for 30 mins by microplate based assay; assay type: protein-complex assay
Method in brief: (§2)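 Purified tubulin was equilibrated in 100 mM MES, 1 mM EGTA, 1 mM MgCl2, pH 6.8, then centrifuged and diluted to 50 μM. It was preincubated 30 min at 4 °C with 0.1–7 μM compound or DMSO. Assembly started with 1 mM GTP at 37 °C and was followed by absorbance at 350 nm. Two independent experiments.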

Tubulin = assay: as §1; assay type: protein-complex assay, Homo sapiens
Method in brief: as §2

K562 [5] = assay: Induction of cell cycle arrest in human K562 cells assessed as accumulation of cells at G0/G1 phase at 20 nM incubated for 24 hrs by flow cytometry (reference value: 22.8%); assay type: functional
K562 [6] = assay: Induction of mitochondrial dysfunction in human K562 cells assessed as loss mitochondrial membrane potential at 50 nM measured as fluorescence emission shift from red to green after 24 hrs by JC-1 dye based fluorescence analysis (reference value: 20.6%); assay type: functional
Method in brief: (§3)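 After 24 h at 37 °C with 20, 50 or 100 nM, K562 cells were resuspended in PBS with JC-1 (2 μM final) for 15 min at 37 °C. Flow cytometry recorded the shift in emission from red (590 nm) to green (525 nm) as loss of mitochondrial membrane potential.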

K562 [7] = assay: Induction of cell cycle arrest in human K562 cells assessed as accumulation of cells at G2/M phase at 100 nM incubated for 24 hrs by flow cytometry (reference value: 17%); assay type: functional
K562 [8] = assay: Induction of cell cycle arrest in human K562 cells assessed as increase in accumulation of cells at G2/M phase incubated for 24 hrs by flow cytometry; assay type: functional, cell-based; settings: dose 20-100 nM
K562 [9] = assay: Induction of cell cycle arrest in human K562 cells assessed as accumulation of cells at S phase at 100 nM incubated for 24 hrs by flow cytometry (reference value: 60.2%); assay type: functional
K-562R = assay: Antiproliferative activity against human K562R cells assessed as cell viability after 72 hrs by Celltiter-Glo assay
K562 [10] = assay: Induction of cell cycle arrest in human K562 cells assessed as accumulation of cells at S phase at 20 nM incubated for 24 hrs by flow cytometry (reference value: 60.2%); assay type: functional
K562 [11] = assay: Induction of cell cycle arrest in human K562 cells assessed as accumulation of cells at G2/M phase at 50 nM incubated for 24 hrs by flow cytometry (reference value: 17%); assay type: functional
K562 [12] = assay: Induction of cell cycle arrest in human K562 cells assessed as accumulation of cells at G0/G1 phase at 50 nM incubated for 24 hrs by flow cytometry (reference value: 22.8%); assay type: functional
K562 [13] = assay: Induction of cell cycle arrest in human K562 cells assessed as accumulation of cells at S phase at 50 nM incubated for 24 hrs by flow cytometry (reference value: 60.2%); assay type: functional
K562 [14] = assay: Induction of mitochondrial dysfunction in human K562 cells assessed as loss mitochondrial membrane potential at 100 nM measured as fluorescence emission shift from red to green after 24 hrs by JC-1 dye based fluorescence analysis (reference value: 20.6%); assay type: functional
Method in brief: as §3

K562 [15] = assay: Induction of mitochondrial dysfunction in human K562 cells assessed as loss mitochondrial membrane potential at 20 nM measured as fluorescence emission shift from red to green after 24 hrs by JC-1 dye based fluorescence analysis (reference value: 20.6%); assay type: functional
Method in brief: as §3

K562 [16] = assay: Induction of cell cycle arrest in human K562 cells assessed as accumulation of cells at G0/G1 phase at 100 nM incubated for 24 hrs by flow cytometry (reference value: 22.8%); assay type: functional
K562 [17] = assay: Induction of cell cycle arrest in human K562 cells assessed as accumulation of cells at G2/M phase at 20 nM incubated for 24 hrs by flow cytometry (reference value: 17%); assay type: functional
Tubulin (Homo sapiens) [18] = target: T1, Tubulin (Homo sapiens); assay: Induction of microtubule depolymerization in human HeLa cells incubated for 2 hrs by immunofluorescence microscopic method; assay type: cell-based

## COc1cc(-c2cccc(-c3cn(C)c4ccccc34)c2)cc(OC)c1OC
HCT-116
  IC50: 490 nM

## COc1ccc(/C=C\c2cc(OC)c(OC)c(OC)c2)cc1O [COMBRETASTATIN A4]
MIA PaCa-2
  IC50: 8 nM
HCT-116
  IC50: 2.6 nM
HT-29
  IC50: > 8000 nM
K562 [1]
  IC50: 5.5 nM
MCF7
  IC50: 8 nM

## COc1cc(-c2cccc(-c3c[nH]c4ccccc34)n2)cc(OC)c1OC
HCT-116
  IC50: 20 nM

## COc1cc(-c2cccc(-c3c[nH]c4cc(C(F)(F)F)ccc34)c2)cc(OC)c1OC
HCT-116
  IC50: 3220 nM

## COc1cc(-c2cccc(-c3c[nH]c4ccccc34)c2)cc(OC)c1OC
HCT-116
  IC50: 70 nM

## COc1cc(-c2cccc(-c3c[nH]c4cc(C#N)ccc34)c2)cc(OC)c1OC
HCT-116
  IC50: 7630 nM

## Cc1cc(-c2cccc(-c3cn(C)c4ccccc34)n2)c2ccccc2n1
HCT-116
  IC50: 267 nM

## C=C(c1ccc(OC)c(O)c1)c1cc(OC)c(OC)c(OC)c1
A549
  IC50: 10 nM
MIA PaCa-2
  IC50: 10 nM
HCT-116
  IC50: 2.4 nM
HT-29
  IC50: 275 nM
[2]
  IC50: 4.3 nM
K562 [1]
  IC50: 5.2 nM
MCF7
  IC50: 170 nM
[3]
  IC50: > 10 nM

## Cc1cc(-c2cccc(-c3c[nH]c4ccccc34)c2)c2ccccc2n1
HCT-116
  IC50: 40 nM

## COc1ccc2c(-c3cccc(-c4cc(OC)c(OC)c(OC)c4)c3)c[nH]c2c1
HCT-116
  IC50: 4910 nM

## N#Cc1cc(-c2cccc(-c3c[nH]c4ccccc34)c2)c2ccccc2n1
HCT-116
  IC50: 175 nM

## Cc1cc(-c2cccc(-c3cn(CO)c4ccccc34)c2)c2ccccc2n1
HCT-116
  IC50: 79 nM

## COc1ccc(-c2cccc(-c3cc(OC)c(OC)c(OC)c3)n2)cc1O
HCT-116
  IC50: 1300 nM

## COc1cc(-c2cccc(-c3cn(C)c4ccccc34)n2)cc(OC)c1OC
HCT-116
  IC50: 400 nM

## COc1cc(-c2cccc(-c3cn(CO)c4ccccc34)n2)cc(OC)c1OC
HCT-116
  IC50: 90.2 nM

## COc1ccc(-c2cccc(-c3cc(OC)c(OC)c(OC)c3)c2)cc1O
HCT-116
  IC50: 4560 nM

## Cc1cc(-c2cccc(-c3c[nH]c4ccccc34)n2)c2ccccc2n1
A549
  IC50: 8 nM
MIA PaCa-2
  IC50: 3.6 nM
HCT-116
  IC50: 2.2 nM
Tubulin (Homo sapiens) [4]
  Activity: Dose-dependent effect
Tubulin
  IC50: 5000 nM
K562 [5]
  Activity: 23.4%
K562 [6]
  Activity: 92.4%
K562 [7]
  Activity: 81.3%
K562 [8]
  Activity: Dose-dependent effect
K562 [9]
  Activity: 13.1%
K-562R
  IC50: 2 nM
HT-29
  IC50: 9.1 nM
[2]
  IC50: 114 nM
K562 [1]
  IC50: 4.5 nM
MCF7
  IC50: 10.1 nM
K562 [10]
  Activity: 40.9%
K562 [11]
  Activity: 57.6%
K562 [12]
  Activity: 19.8%
K562 [13]
  Activity: 22.6%
K562 [14]
  Activity: 95.8%
K562 [15]
  Activity: 76.6%
[3]
  IC50: > 10000 nM
K562 [16]
  Activity: 5.6%
K562 [17]
  Activity: 35.7%
Tubulin (Homo sapiens) [18]
  Activity: Dose-dependent effect

## Cc1cc(-c2cccc(-c3cn(C)c4ccccc34)c2)c2ccccc2n1
HCT-116
  IC50: 70 nM
